Data published in ChEMBL document CHEMBL1148884, “Radioiodinated aza-diphenylacetylenes as potential SPECT imaging agents for beta-amyloid plaque detection” (Bioorg Med Chem Lett, 2007).

Experiments:
[1] = target: Amyloid-beta precursor protein (Homo sapiens, UniProt P05067); experiment: Displacement of [125I]IMPY from beta amyloid plaque in human brain homogenates; format: tissue-based
Outline: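 Competition binding with [125I]IMPY as radioligand on homogenates from postmortem Alzheimer's disease brain tissue. Non-radioactive ligands compete for plaque binding, and Ki is derived from the competition. Each value was determined three times with duplicate samples in each measurement, reported as mean ± SEM.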

[2] = Lipophilicity, log P of the compound; format: physicochemical; conditions: octanol/water

Chain of Amyloid-beta precursor protein (P05067 whole entry): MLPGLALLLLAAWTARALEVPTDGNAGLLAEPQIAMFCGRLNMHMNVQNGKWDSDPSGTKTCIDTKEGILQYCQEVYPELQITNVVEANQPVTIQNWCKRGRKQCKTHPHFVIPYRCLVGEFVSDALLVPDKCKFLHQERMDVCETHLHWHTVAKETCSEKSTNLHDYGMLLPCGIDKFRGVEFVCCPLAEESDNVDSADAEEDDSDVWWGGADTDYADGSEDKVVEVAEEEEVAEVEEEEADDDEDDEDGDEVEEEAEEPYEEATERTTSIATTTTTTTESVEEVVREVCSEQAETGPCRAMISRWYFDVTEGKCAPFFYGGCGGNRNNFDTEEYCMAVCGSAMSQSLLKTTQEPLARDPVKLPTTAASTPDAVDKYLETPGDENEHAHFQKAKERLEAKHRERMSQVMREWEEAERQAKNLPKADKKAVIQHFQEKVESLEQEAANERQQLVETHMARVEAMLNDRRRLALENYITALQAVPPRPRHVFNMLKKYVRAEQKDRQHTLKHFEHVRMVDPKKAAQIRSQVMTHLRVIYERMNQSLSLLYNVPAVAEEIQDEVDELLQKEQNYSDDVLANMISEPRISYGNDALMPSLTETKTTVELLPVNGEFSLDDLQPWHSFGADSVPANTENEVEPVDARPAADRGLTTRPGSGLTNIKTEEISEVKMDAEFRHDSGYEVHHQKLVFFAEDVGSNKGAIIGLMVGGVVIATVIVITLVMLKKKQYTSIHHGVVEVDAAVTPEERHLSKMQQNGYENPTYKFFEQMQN

Row | SMILES | Ki [1] | logP [2]
1 | OCCOc1ncc(C#Cc2ccc(O)cc2)cc1I | 6.2 nM | –
2 | CN(C)c1ccc(C#Cc2cnc(OCCOCCOCCF)c(I)c2)cc1 | 16.8 nM | –
3 | CNc1ccc(C#Cc2cnc(OCCO)c(Br)c2)cc1 | 1.6 nM | –
4 | CNc1ccc(C#Cc2cnc(OCCOCCOCCF)c(Br)c2)cc1 | 13.1 nM | –
5 | CN(C)c1ccc(C#Cc2cnc(OCCO)c([125I])c2)cc1 | – | 2.8
6 | CN(C)c1ccc(C#Cc2cnc(OCCO)c(I)c2)cc1 | 9.2 nM | –
7 | CN(C)c1ccc(C#Cc2cnc(OCCO)c(Br)c2)cc1 | 6.7 nM | –
8 | CNc1ccc(C#Cc2cnc(OCCO)c(I)c2)cc1 | 12.5 nM | –
9 | CN(C)c1ccc(C#Cc2cnc(OCCOCCOCCF)c([125I])c2)cc1 | – | 2.6
10 | CN(C)c1ccc(C#Cc2cnc(OCCOCCOCCF)c(Br)c2)cc1 | 11.2 nM | –
